Assay [1] has as its target T1, Calcitonin receptor (Homo sapiens, UniProt P30988).
T1 sequence (P30988 whole entry): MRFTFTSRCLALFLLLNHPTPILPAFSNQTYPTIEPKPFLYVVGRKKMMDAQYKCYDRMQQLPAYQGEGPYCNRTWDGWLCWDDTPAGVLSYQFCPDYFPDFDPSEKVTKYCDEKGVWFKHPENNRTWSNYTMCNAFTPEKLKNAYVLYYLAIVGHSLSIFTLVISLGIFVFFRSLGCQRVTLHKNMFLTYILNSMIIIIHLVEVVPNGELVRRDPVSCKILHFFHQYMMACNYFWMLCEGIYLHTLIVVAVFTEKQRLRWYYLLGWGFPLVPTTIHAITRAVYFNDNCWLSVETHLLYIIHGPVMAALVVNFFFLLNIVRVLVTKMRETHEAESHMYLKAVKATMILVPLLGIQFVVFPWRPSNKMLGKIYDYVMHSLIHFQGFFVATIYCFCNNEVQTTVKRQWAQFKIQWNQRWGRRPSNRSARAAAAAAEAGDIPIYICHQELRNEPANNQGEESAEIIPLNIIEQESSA
Kind of assay: Inhibition of [125I]-salmon calcitonin (sCT) binding to human calcitonin receptor I1 expressed in HEK293 cells. Type of assay: cell-based.

The target in assay [2] is T2, Calcitonin receptor (Rattus norvegicus, UniProt P32214).
T2 sequence (P32214 whole entry): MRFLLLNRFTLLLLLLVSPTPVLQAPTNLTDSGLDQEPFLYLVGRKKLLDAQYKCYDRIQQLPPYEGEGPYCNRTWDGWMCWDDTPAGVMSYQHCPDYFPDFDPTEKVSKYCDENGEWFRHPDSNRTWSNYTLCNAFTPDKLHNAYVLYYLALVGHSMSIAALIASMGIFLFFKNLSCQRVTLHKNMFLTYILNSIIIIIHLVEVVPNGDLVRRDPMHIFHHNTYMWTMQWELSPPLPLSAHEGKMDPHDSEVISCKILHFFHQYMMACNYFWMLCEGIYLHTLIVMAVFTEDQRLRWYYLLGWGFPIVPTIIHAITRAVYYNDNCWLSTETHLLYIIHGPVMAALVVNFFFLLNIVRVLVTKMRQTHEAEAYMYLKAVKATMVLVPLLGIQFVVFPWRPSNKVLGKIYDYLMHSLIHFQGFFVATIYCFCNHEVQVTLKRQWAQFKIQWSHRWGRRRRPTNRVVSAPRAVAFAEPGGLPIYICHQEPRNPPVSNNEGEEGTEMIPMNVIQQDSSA
Kind of assay: Displacement of [125I]-salmon calcitonin (sCT) from calcitonin receptor of rat brain. The method in brief:
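Male Sprague–Dawley rat (250–350 g) brain membranes (~0.63 mg protein/tube) were shaken on ice for 30 min with 10 pM final [125I-Tyr22]sCT and competitor in 50 mM Tris-HCl pH 7.4 with 34 μM bacitracin. Tubes were centrifuged and the pellets washed, SDS-solubilized and scintillation counted. Nonspecific binding was taken with 1 μM sCT. IC50 came from probit analysis, and relative affinity set sCT = 100%.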
(Loss of bound radioactivity is the signal in a displacement assay; it reports binding, not function.)

Positions of bridges follow the written chain, without caps; N, C: chain ends. Non-standard residues stand in square brackets, D forms with d. Residues, ends and D or L forms follow the SMILES beside them. Nle = CCCC[C@H](N)C(=O)O; Orn = NCCC[C@H](N)C(=O)O

Regarding `CC(C)C[C@H](NC(=O)[C@H](CCCCN)NC(=O)CNC(=O)[C@H](CC(C)C)NC(=O)[C@@H](NC(=O)[C@H](CS)NC(=O)[C@@H](NC(=O)[C@H](CO)NC(=O)[C@H](CC(C)C)NC(=O)[C@H](CC(N)=O)NC(=O)[C@H](CO)NC(=O)[C@@H](N)CS)[C@@H](C)O)C(C)C)C(=O)N[C@@H](CO)C(=O)N[C@@H](CCC(N)=O)C(=O)N[C@@H](CCC(=O)O)C(=O)N[C@@H](CC(C)C)C(=O)N[C@H]1CC(=O)NCCCC[C@@H](C(=O)N[C@@H](Cc2ccc(O)cc2)C(=O)N2CCC[C@H]2C(=O)N[C@@H](CCCN=C(N)N)C(=O)N[C@H](C(=O)N[C@@H](CC(N)=O)C(=O)N[C@H](C(=O)NCC(=O)N[C@@H](CO)C(=O)NCC(=O)N[C@H](C(=O)N2CCC[C@H]2C(N)=O)[C@@H](C)O)[C@@H](C)O)[C@@H](C)O)NC(=O)[C@H](Cc2c[nH]cn2)NC(=O)[C@H](CC(C)C)NC(=O)[C@H](CCCCN)NC1=O` (H-CSNLSTCVLGKLSQELDKLHKYPRTNTGSGTP-NH2; lactam 17-21), the Ki on Calcitonin receptor [1] (hek293) stood at 0.05 nM. Besides, the IC50 on Calcitonin receptor [2] turned out to be 0.18 nM.
For `CC[C@H](C)[C@H](NC(=O)[C@H](C)NC(=O)[C@@H](NC(=O)[C@H](CCC(N)=O)NC(=O)[C@@H]1CCCN1C(=O)[C@H](Cc1ccccc1)NC(=O)[C@@H](NC(=O)[C@H](Cc1cnc[nH]1)NC(=O)[C@H](Cc1ccccc1)NC(=O)[C@@H]1CCCN1C(=O)[C@H](CC(N)=O)NC(=O)[C@H](Cc1ccccc1)NC(=O)[C@H](CC(=O)O)NC(=O)[C@H](CCC(N)=O)NC(=O)[C@@H](NC(=O)[C@H](Cc1ccc(O)cc1)NC(=O)[C@@H](NC(=O)CNC(=O)[C@H](CC(C)C)NC(=O)[C@H](CCSC)NC(=O)[C@@H]1CSSC[C@H](N)C(=O)NCC(=O)N[C@@H](CC(N)=O)C(=O)N[C@@H](CC(C)C)C(=O)N[C@@H](CO)C(=O)N[C@@H]([C@@H](C)O)C(=O)N1)[C@@H](C)O)[C@@H](C)O)[C@@H](C)O)[C@@H](C)O)C(=O)NCC(=O)N[C@H](C(=O)NCC(=O)N[C@@H](C)C(=O)N1CCC[C@H]1C(N)=O)C(C)C` (H-CGNLSTCMLGTYTQDFNPFHTFPQTAIGVGAP-NH2; disulfide 1-7), the Ki on Calcitonin receptor [1] (hek293) worked out at 1230 nM. For the same molecule, the IC50 at Calcitonin receptor [2] came out at 1910 nM.
The matching figures for `CC[C@H](C)[C@H](NC(=O)[C@H](C)NC(=O)[C@@H](NC(=O)[C@H](CCC(N)=O)NC(=O)[C@@H]1CCCN1C(=O)[C@H](Cc1ccccc1)NC(=O)[C@@H](NC(=O)[C@H](Cc1c[nH]cn1)NC(=O)[C@H](CCCCN)NC(=O)[C@@H]1CCCN1C(=O)[C@H](CC(N)=O)NC(=O)[C@H](Cc1ccccc1)NC(=O)[C@H](CC(=O)O)NC(=O)[C@H](CCC(N)=O)NC(=O)[C@@H](NC(=O)[C@H](Cc1ccc(O)cc1)NC(=O)[C@@H](NC(=O)CNC(=O)[C@H](CC(C)C)NC(=O)[C@H](CCSC)NC(=O)[C@@H]1CSSC[C@H](N)C(=O)NCC(=O)N[C@@H](CC(N)=O)C(=O)N[C@@H](CC(C)C)C(=O)N[C@@H](CO)C(=O)N[C@@H]([C@@H](C)O)C(=O)N1)[C@@H](C)O)[C@@H](C)O)[C@@H](C)O)[C@@H](C)O)C(=O)NCC(=O)N[C@H](C(=O)NCC(=O)N[C@@H](C)C(=O)N1CCC[C@H]1C(N)=O)C(C)C` (H-CGNLSTCMLGTYTQDFNPKHTFPQTAIGVGAP-NH2; disulfide 1-7): 2570 nM and > 5000 nM.
The matching figures for `CC[C@H](C)[C@H](NC(=O)[C@H](C)NC(=O)[C@@H](NC(=O)[C@H](CCC(N)=O)NC(=O)[C@@H]1CCCN1C(=O)[C@H](Cc1ccccc1)NC(=O)[C@@H](NC(=O)[C@H](Cc1cnc[nH]1)NC(=O)CNC(=O)[C@@H]1CCCN1C(=O)[C@H](CC(N)=O)NC(=O)[C@H](Cc1ccccc1)NC(=O)[C@H](CC(=O)O)NC(=O)[C@H](CCC(N)=O)NC(=O)[C@@H](NC(=O)[C@H](Cc1ccc(O)cc1)NC(=O)[C@@H](NC(=O)CNC(=O)[C@H](CC(C)C)NC(=O)[C@H](CCSC)NC(=O)[C@@H]1CSSC[C@H](N)C(=O)NCC(=O)N[C@@H](CC(N)=O)C(=O)N[C@@H](CC(C)C)C(=O)N[C@@H](CO)C(=O)N[C@@H]([C@@H](C)O)C(=O)N1)[C@@H](C)O)[C@@H](C)O)[C@@H](C)O)[C@@H](C)O)C(=O)NCC(=O)N[C@H](C(=O)NCC(=O)N[C@@H](C)C(=O)N1CCC[C@H]1C(N)=O)C(C)C` (H-CGNLSTCMLGTYTQDFNPGHTFPQTAIGVGAP-NH2; disulfide 1-7): > 2500 nM and > 5000 nM.
For the molecule `CC(C)C[C@H](NC(=O)[C@H](CCCCN)NC(=O)CNC(=O)[C@H](CC(C)C)NC(=O)[C@@H](NC(=O)[C@@H]1CSSC[C@H](N)C(=O)N[C@@H](CO)C(=O)N[C@@H](CC(N)=O)C(=O)N[C@@H](CC(C)C)C(=O)N[C@@H](CO)C(=O)N[C@@H]([C@@H](C)O)C(=O)N1)C(C)C)C(=O)N[C@@H](CO)C(=O)N[C@@H](CCC(N)=O)C(=O)N[C@@H](CCC(=O)O)C(=O)N[C@@H](CC(C)C)C(=O)N[C@@H](Cc1c[nH]cn1)C(=O)N[C@@H](CCCCN)C(=O)N[C@@H](CC(C)C)C(=O)N[C@@H](CCC(N)=O)C(=O)N[C@H](C(=O)N[C@@H](Cc1ccc(O)cc1)C(=O)N1CCC[C@H]1C(=O)N[C@@H](CCCNC(=N)N)C(=O)N[C@H](C(=O)N[C@@H](CC(N)=O)C(=O)N[C@H](C(=O)NCC(=O)N[C@@H](CO)C(=O)NCC(=O)N[C@H](C(=O)N1CCC[C@H]1C(N)=O)[C@@H](C)O)[C@@H](C)O)[C@@H](C)O)[C@@H](C)O`, on Calcitonin receptor [1], the Ki is […]. Further, the IC50 on Calcitonin receptor [2] is 0.377 nM.
Regarding `CCCC[C@H](NC(=O)[C@H](CS)NC(=O)[C@@H](NC(=O)[C@H](CO)NC(=O)[C@H](CC(C)C)NC(=O)[C@H](CC(N)=O)NC(=O)CNC(=O)[C@@H](N)CS)[C@@H](C)O)C(=O)N[C@@H](CC(C)C)C(=O)NCC(=O)N[C@H](C(=O)N[C@@H](Cc1ccccc1)C(=O)N[C@H](C(=O)N[C@@H](CCC(N)=O)C(=O)N[C@@H](CC(=O)O)C(=O)N[C@@H](Cc1ccccc1)C(=O)N[C@H]1CC(=O)NCCC[C@@H](C(=O)N[C@@H](Cc2ccc(O)cc2)C(=O)N2CCC[C@H]2C(=O)N[C@@H](CCC(N)=O)C(=O)N[C@H](C(=O)N[C@@H](C)C(=O)N[C@H](C(=O)NCC(=O)N[C@H](C(=O)NCC(=O)N[C@@H](C)C(=O)N2CCC[C@H]2C(N)=O)C(C)C)[C@@H](C)CC)[C@@H](C)O)NC(=O)[C@H](Cc2c[nH]cn2)NC(=O)[C@H](Cc2ccccc2)NC(=O)[C@H](CCCCN)NC1=O)[C@@H](C)O)[C@@H](C)O` (H-CGNLSTC[Nle]LGTFTQDFDKFH[Orn]YPQTAIGVGAP-NH2; lactam 17-21), the inhibition constant (Ki) at Calcitonin receptor [1] (hek293) worked out at 0.56 nM. In addition, at Calcitonin receptor [2], the IC50 was 5.39 nM.
The corresponding values for `CC(C)C[C@H](NC(=O)[C@H](CCCCN)NC(=O)CNC(=O)[C@H](CC(C)C)NC(=O)[C@@H](NC(=O)[C@H](CS)NC(=O)[C@@H](NC(=O)[C@H](CO)NC(=O)[C@H](CC(C)C)NC(=O)[C@H](CC(N)=O)NC(=O)[C@H](CO)NC(=O)[C@@H](N)CS)[C@@H](C)O)C(C)C)C(=O)N[C@@H](CO)C(=O)N[C@@H](CCC(N)=O)C(=O)N[C@@H](CCC(=O)O)C(=O)N[C@@H](CC(C)C)C(=O)N[C@H]1CC(=O)NCCC[C@@H](C(=O)N[C@@H](Cc2ccc(O)cc2)C(=O)N2CCC[C@H]2C(=O)N[C@@H](CCCN=C(N)N)C(=O)N[C@H](C(=O)N[C@@H](CC(N)=O)C(=O)N[C@H](C(=O)NCC(=O)N[C@@H](CO)C(=O)NCC(=O)N[C@H](C(=O)N2CCC[C@H]2C(N)=O)[C@@H](C)O)[C@@H](C)O)[C@@H](C)O)NC(=O)[C@H](CCC(N)=O)NC(=O)[C@H](CC(C)C)NC(=O)[C@H](CCCCN)NC1=O` are 0.023 nM and 0.326 nM.
Take `CC[C@H](C)[C@H](NC(=O)[C@H](C)NC(=O)[C@@H](NC(=O)[C@H](CCC(N)=O)NC(=O)[C@@H]1CCCN1C(=O)[C@H](Cc1ccccc1)NC(=O)[C@@H](NC(=O)[C@H](Cc1c[nH]cn1)NC(=O)[C@@H]1CCCN1C(=O)[C@H](CCCCN)NC(=O)[C@H](CC(N)=O)NC(=O)[C@H](Cc1ccccc1)NC(=O)[C@H](CC(=O)O)NC(=O)[C@H](CCC(N)=O)NC(=O)[C@@H](NC(=O)[C@H](Cc1ccc(O)cc1)NC(=O)[C@@H](NC(=O)CNC(=O)[C@H](CC(C)C)NC(=O)[C@H](CCSC)NC(=O)[C@@H]1CSSC[C@H](N)C(=O)NCC(=O)N[C@@H](CC(N)=O)C(=O)N[C@@H](CC(C)C)C(=O)N[C@@H](CO)C(=O)N[C@@H]([C@@H](C)O)C(=O)N1)[C@@H](C)O)[C@@H](C)O)[C@@H](C)O)[C@@H](C)O)C(=O)NCC(=O)N[C@H](C(=O)NCC(=O)N[C@@H](C)C(=O)N1CCC[C@H]1C(N)=O)C(C)C` (H-CGNLSTCMLGTYTQDFNKPHTFPQTAIGVGAP-NH2; disulfide 1-7): on Calcitonin receptor [1] (hek293), the Ki was 400 nM. Further, at Calcitonin receptor [2], the IC50 was > 5000 nM.

As usually defined, the Ki is a dissociation constant, usually derived from enzyme kinetics or from competition with a known ligand. One may read the IC50 as the concentration at which inhibition is half-maximal.

(Values after ChEMBL document CHEMBL1135734, “Side-chain lactam-bridge conformational constraints differentiate the activities of salmon and human calcitonins and reveal a new design concept for potent calcitonin analogues” (J Med Chem, 2002).)
